Experimental data reported in ChEMBL document CHEMBL1140728, “Synthesis and biological activity of human neuropeptide S analogues modified in position 2” (J Med Chem, 2008).
Non-standard residues stand in square brackets, D forms with d. Residues, ends and D or L forms follow the SMILES beside them. Phe(4-NO2) = N[C@@H](Cc1ccc([N+](=O)[O-])cc1)C(=O)O; Dip = N[C@H](C(=O)O)C(c1ccccc1)c1ccccc1; 2Nal = N[C@@H](Cc1ccc2ccccc2c1)C(=O)O; hPhe = N[C@@H](CCc1ccccc1)C(=O)O; Tic = O=C(O)[C@@H]1Cc2ccccc2CN1; β3hF = N[C@H](CC(=O)O)Cc1ccccc1; Phg = N[C@H](C(=O)O)c1ccccc1

Legend:
Format in all cases: functional, cell-based
[1] = target: T1, Neuropeptide S receptor (Mus musculus) (UniProt Q8BZP8); experiment: Agonist activity at mouse recombinant NPS receptor expressed in HEK293 cells assessed as intracellular calcium mobilization at 10 umol
T1 sequence (whole entry): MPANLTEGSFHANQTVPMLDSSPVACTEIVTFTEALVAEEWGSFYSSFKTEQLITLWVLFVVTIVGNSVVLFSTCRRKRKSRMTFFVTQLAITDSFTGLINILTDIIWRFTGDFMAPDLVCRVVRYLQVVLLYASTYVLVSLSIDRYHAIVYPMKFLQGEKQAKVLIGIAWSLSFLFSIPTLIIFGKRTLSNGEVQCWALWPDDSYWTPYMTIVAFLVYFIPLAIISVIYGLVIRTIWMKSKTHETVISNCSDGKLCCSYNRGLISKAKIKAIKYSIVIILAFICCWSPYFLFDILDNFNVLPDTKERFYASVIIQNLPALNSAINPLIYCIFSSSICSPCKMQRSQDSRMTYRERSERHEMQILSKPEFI

[2] = target: T2, Neuropeptide S receptor (Mus musculus, UniProt Q8BZP8); experiment: Agonist activity at mouse recombinant NPS receptor expressed in HEK293 cells assessed as intracellular calcium mobilization
T2 sequence (Q8BZP8 whole entry): T1 sequence (whole entry)
How it was run: (§1)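 HEK293 cells stably expressing mouse NPSR, kept in DMEM with 10% FBS, 2 mM L-glutamine and hygromycin (100 mg/L), were seeded at 50 000 cells/well. Next day they were loaded with Fluo-4 AM (3 µmol), probenecid (2.5 mmol) and 0.01% pluronic acid for 30 min at 37 °C. Agonist dilutions in HBSS/HEPES with 0.02% BSA were added, and FlexStation II fluorescence was read at 22 °C.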

[3] = target: T1, Neuropeptide S receptor (Mus musculus); experiment: Agonist activity at mouse recombinant NPS receptor expressed in HEK293 cells assessed as intracellular calcium mobilization relative to baseline; how it was run: as §1

Molecule | Activity [1] [%] | EC50 [2] [nM] | Emax [3] [%]
CSCC[C@H](NC(=O)CNC(=O)[C@@H](NC(=O)CNC(=O)[C@@H](NC(=O)CNC(=O)[C@H](CC(N)=O)NC(=O)[C@H](CCCNC(=N)N)NC(=O)[C@@H](NC(=O)[C@@H](N)CO)C(c1ccccc1)c1ccccc1)C(C)C)[C@@H](C)O)C(=O)N[C@@H](CCCCN)C(=O)N[C@@H](CCCCN)C(=O)N[C@H](C(=O)N[C@@H](CO)C(=O)N[C@@H](Cc1ccccc1)C(=O)N[C@@H](CCC(N)=O)C(=O)N[C@@H](CCCNC(=N)N)C(=O)N[C@@H](C)C(=O)N[C@@H](CCCCN)C(=O)N[C@@H](CO)C(=O)O)[C@@H](C)O (H-S[Dip]RNGVGTGMKKTSFQRAKS-OH) | 130 | – | –
CSCC[C@H](NC(=O)CNC(=O)[C@@H](NC(=O)CNC(=O)[C@@H](NC(=O)CNC(=O)[C@H](CC(N)=O)NC(=O)[C@H](CCCNC(=N)N)NC(=O)[C@@H](NC(=O)[C@@H](N)CO)c1ccccc1)C(C)C)[C@@H](C)O)C(=O)N[C@@H](CCCCN)C(=O)N[C@@H](CCCCN)C(=O)N[C@H](C(=O)N[C@@H](CO)C(=O)N[C@@H](Cc1ccccc1)C(=O)N[C@@H](CCC(N)=O)C(=O)N[C@@H](CCCNC(=N)N)C(=O)N[C@@H](C)C(=O)N[C@@H](CCCCN)C(=O)N[C@@H](CO)C(=O)O)[C@@H](C)O (H-S[Phg]RNGVGTGMKKTSFQRAKS-OH) | 141 | – | –
CSCC[C@H](NC(=O)CNC(=O)[C@@H](NC(=O)CNC(=O)[C@@H](NC(=O)CNC(=O)[C@H](CC(N)=O)NC(=O)[C@H](CCCNC(=N)N)NC(=O)[C@H](CCc1ccccc1)NC(=O)[C@@H](N)CO)C(C)C)[C@@H](C)O)C(=O)N[C@@H](CCCCN)C(=O)N[C@@H](CCCCN)C(=O)N[C@H](C(=O)N[C@@H](CO)C(=O)N[C@@H](Cc1ccccc1)C(=O)N[C@@H](CCC(N)=O)C(=O)N[C@@H](CCCNC(=N)N)C(=O)N[C@@H](C)C(=O)N[C@@H](CCCCN)C(=O)N[C@@H](CO)C(=O)O)[C@@H](C)O (H-S[hPhe]RNGVGTGMKKTSFQRAKS-OH) | – | 4.17 | 216
CSCC[C@H](NC(=O)CNC(=O)[C@@H](NC(=O)CNC(=O)[C@@H](NC(=O)CNC(=O)[C@H](CC(N)=O)NC(=O)[C@H](CCCNC(=N)N)NC(=O)[C@H](Cc1ccc2ccccc2c1)NC(=O)[C@@H](N)CO)C(C)C)[C@@H](C)O)C(=O)N[C@@H](CCCCN)C(=O)N[C@@H](CCCCN)C(=O)N[C@H](C(=O)N[C@@H](CO)C(=O)N[C@@H](Cc1ccccc1)C(=O)N[C@@H](CCC(N)=O)C(=O)N[C@@H](CCCNC(=N)N)C(=O)N[C@@H](C)C(=O)N[C@@H](CCCCN)C(=O)N[C@@H](CO)C(=O)O)[C@@H](C)O [[2Nal2]hNPS] (H-S[2Nal]RNGVGTGMKKTSFQRAKS-OH) | – | 2.19 | 213
H-SHRNGVGTGMKKTSFQRAKS-OH | – | 132 | 288
H-SNRNGVGTGMKKTSFQRAKS-OH | 49 | – | –
H-STRNGVGTGMKKTSFQRAKS-OH | 114 | – | –

Continued, values first:

Activity [1] [%] | EC50 [2] [nM] | Emax [3] [%] | Molecule
– | 3.63 | 290 | CSCC[C@H](NC(=O)CNC(=O)[C@@H](NC(=O)CNC(=O)[C@@H](NC(=O)CNC(=O)[C@H](CC(N)=O)NC(=O)[C@H](CCCNC(=N)N)NC(=O)[C@H](Cc1ccc([N+](=O)[O-])cc1)NC(=O)[C@@H](N)CO)C(C)C)[C@@H](C)O)C(=O)N[C@@H](CCCCN)C(=O)N[C@@H](CCCCN)C(=O)N[C@H](C(=O)N[C@@H](CO)C(=O)N[C@@H](Cc1ccccc1)C(=O)N[C@@H](CCC(N)=O)C(=O)N[C@@H](CCCNC(=N)N)C(=O)N[C@@H](C)C(=O)N[C@@H](CCCCN)C(=O)N[C@@H](CO)C(=O)O)[C@@H](C)O (H-S[Phe(4-NO2)]RNGVGTGMKKTSFQRAKS-OH)
– | 8.13 | 244 | CSCC[C@H](NC(=O)CNC(=O)[C@@H](NC(=O)CNC(=O)[C@@H](NC(=O)CNC(=O)[C@H](CC(N)=O)NC(=O)[C@H](CCCNC(=N)N)NC(=O)[C@@H]1Cc2ccccc2CN1C(=O)[C@@H](N)CO)C(C)C)[C@@H](C)O)C(=O)N[C@@H](CCCCN)C(=O)N[C@@H](CCCCN)C(=O)N[C@H](C(=O)N[C@@H](CO)C(=O)N[C@@H](Cc1ccccc1)C(=O)N[C@@H](CCC(N)=O)C(=O)N[C@@H](CCCNC(=N)N)C(=O)N[C@@H](C)C(=O)N[C@@H](CCCCN)C(=O)N[C@@H](CO)C(=O)O)[C@@H](C)O (H-S[Tic]RNGVGTGMKKTSFQRAKS-OH)
177 | – | – | CSCC[C@H](NC(=O)CNC(=O)[C@@H](NC(=O)CNC(=O)[C@@H](NC(=O)CNC(=O)[C@H](CC(N)=O)NC(=O)[C@H](CCCNC(=N)N)NC(=O)C[C@H](Cc1ccccc1)NC(=O)[C@@H](N)CO)C(C)C)[C@@H](C)O)C(=O)N[C@@H](CCCCN)C(=O)N[C@@H](CCCCN)C(=O)N[C@H](C(=O)N[C@@H](CO)C(=O)N[C@@H](Cc1ccccc1)C(=O)N[C@@H](CCC(N)=O)C(=O)N[C@@H](CCCNC(=N)N)C(=O)N[C@@H](C)C(=O)N[C@@H](CCCCN)C(=O)N[C@@H](CO)C(=O)O)[C@@H](C)O (H-S[β3hF]RNGVGTGMKKTSFQRAKS-OH)
39 | – | – | H-SDRNGVGTGMKKTSFQRAKS-OH
170 | – | – | H-SERNGVGTGMKKTSFQRAKS-OH
– | 1.1 | 270 | H-SFRNGVGTGMKKTSFQRAKS-OH [NEUROPEPTIDE S]
103 | – | – | H-SKRNGVGTGMKKTSFQRAKS-OH
– | 8.32 | 282 | H-SLRNGVGTGMKKTSFQRAKS-OH
54 | – | – | H-SQRNGVGTGMKKTSFQRAKS-OH
– | 2.24 | 323 | H-SWRNGVGTGMKKTSFQRAKS-OH
– | 2.34 | 312 | H-SYRNGVGTGMKKTSFQRAKS-OH
